Measurements reported in ChEMBL document CHEMBL1781968, “δ-Carbolines and their ring-opened analogs: synthesis and evaluation against fungal and bacterial opportunistic pathogens” (Eur J Med Chem, 2011).
≈ marks a conversion by molar mass, not a printed value.

Tests used:
Staphylococcus aureus [1] = test: Antibacterial activity against Staphylococcus aureus ATCC 29213 by NCCLS method; type: functional, organism-based
In short: (§1)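 Broth microdilution (modified NCCLS). Samples in DMSO serially diluted in 0.9% saline, tested in duplicate, highest final concentration 20 μg/mL. Inoculum matched to 0.5 McFarland standard by absorbance at 630 nm, then diluted in cation-adjusted Mueller–Hinton broth. Growth, solvent and medium controls on each plate. Absorbance at 530 nm read before and after incubation. IC50 taken from percent growth versus concentration plot; MIC is lowest concentration with no detectable growth; MBC is lowest concentration killing the organism.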

[2] = tested on: Mycobacterium intracellulare; test: Antibacterial activity against Mycobacterium intracellular ATCC 23068 by alamar blue method; type: functional, organism-based
In short: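 Modified Alamar blue method (Franzblau). Samples in DMSO serially diluted in 0.9% saline, in duplicate, final concentrations starting at 20 μg/mL. Inoculum adjusted to 0.5 McFarland, then diluted in Middlebrook 7H9 with OADC enrichment plus 5% Alamar blue. Fluorescence read (ex 544/em 590 nm) before and after incubation. IC50 from percent growth versus concentration. MIC is no detectable growth.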

Aspergillus fumigatus = test: Antifungal activity against Aspergillus fumigatus ATCC 204305 by NCCLS method; type: functional, organism-based
In short: (§2)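 Modified NCCLS microdilution for fungi. Samples in DMSO serially diluted with 0.9% saline, in duplicate, final concentrations from 20 μg/mL down. Inocula matched to 0.5 McFarland (630 nm) and diluted in Sabouraud dextrose broth. Growth, solvent and medium controls included. OD 530 nm read before and after incubation. IC50 from percent growth curve. MIC is no detectable growth. MFC is lowest concentration killing the organism.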

[3] = Cytotoxicity against african green monkey Vero cell after 48 hrs by neutral red uptake assay; type: cell-based; settings: chlorocebus sabaeus, Vero cells; read-out: TC50
In short: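 VERO kidney fibroblasts seeded at 25,000 cells/well and incubated 24 h. Compounds added, highest concentration 10 μg/mL, then 48 h further incubation. Viable cells measured by neutral red assay. IC50 taken from growth-inhibition dose curves. Doxorubicin as positive control, DMSO as vehicle control.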

Staphylococcus aureus [4] = test: Antibacterial activity against methicillin-resistant Staphylococcus aureus ATCC 33591 by NCCLS method; type: functional, organism-based; in short: as §1
Escherichia coli = test: Antibacterial activity against Escherichia coli by NCCLS method; type: functional, organism-based
In short: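 Modified NCCLS broth microdilution. DMSO-dissolved samples serially diluted in 0.9% saline, tested in duplicate, final concentrations starting at 20 μg/mL. Inoculum set to 0.5 McFarland (absorbance 630 nm) and diluted in cation-adjusted Mueller–Hinton broth. Growth, solvent and medium controls on each plate. Read at 530 nm before and after incubation. IC50 from percent growth versus concentration. MIC is lowest concentration with no detectable growth.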

Candida albicans = test: Antifungal activity against Candida albicans ATCC 90028 by NCCLS method; type: functional, organism-based; in short: as §2
Cryptococcus neoformans = test: Antifungal activity against Cryptococcus neoformans ATCC 90113 by NCCLS method; type: functional, organism-based; in short: as §2

Structure (SMILES) | IC50 (Staphylococcus aureus [1]) [µg/mL] | MBC (Staphylococcus aureus [1]) [µg/mL] | MIC (Staphylococcus aureus [1]) [µg/mL] | IC50 [2] [µg/mL] | MBC [2] [µg/mL] | MIC [2] [µg/mL] | MFC (Aspergillus fumigatus) [µg/mL] | MIC (Aspergillus fumigatus) [µg/mL] | CC50 at 48 h [3] [µg/mL] | IC50 (Staphylococcus aureus [4]) [µg/mL] | MBC (Staphylococcus aureus [4]) [µg/mL] | MIC (Staphylococcus aureus [4]) [µg/mL] | IC50 (Escherichia coli) [µg/mL] | MBC (Escherichia coli) [µg/mL] | MIC (Escherichia coli) [µg/mL] | IC50 (Aspergillus fumigatus) [µg/mL] | MFC (Candida albicans) [µg/mL] | MIC (Candida albicans) [µg/mL] | IC50 (Cryptococcus neoformans) [µg/mL] | MIC (Cryptococcus neoformans) [µg/mL] | further results
CSc1ccc(N(CCCCCC2CCCCC2)c2ccc[n+](C)c2)cc1.[I-] | 0.3 | 5 | 0.6 | 1 | 5 | 1.3 | 10 | 10 | > 10 | 1 | 2.5 | 2.5 | 5.2 | 20 | 20 | – | – | – | – | – | –
C[n+]1cccc(N(CCCCCC2CCCCC2)c2ccccc2Cl)c1.[I-] | 0.3 | 10 | 0.6 | 2.1 | 5 | 2.5 | > 20 | > 20 | – | 1.1 | 10 | 2.5 | 7.6 | > 20 | > 20 | – | – | – | – | – | –
C[n+]1cccc2c1c1ccc(Cl)cc1n2CCCCCC1CCCCC1.[I-] | 0.4 | 5 | 0.6 | 0.7 | 5 | 1.3 | > 20 | 20 | > 10 | 1.2 | 2.5 | 2.5 | 5.9 | > 20 | > 20 | 16 | 10 | 5 | 0.3 | 0.6 | IC50 (Candida albicans): 2.9 µg/mL; MFC (Cryptococcus neoformans): 0.6 µg/mL
C[n+]1cccc2c1c1ccccc1n2CCCCCC1CCCCC1.[I-] | – | – | – | 0.55 | 2.5 | 1.3 | 5 | 0.63 | 7.5 | 1.5 | 5 | 2.5 | 5 | > 20 | > 20 | 0.45 | > 20 | 5 | 0.45 | 0.63 | IC50 (Candida albicans): 3 µg/mL; MFC (Cryptococcus neoformans): 5 µg/mL
C[n+]1cccc(N(CCCCCC2CCCCC2)c2ccc(Cl)cc2)c1.[I-] | 1.5 | – | 3.1 | 1 | – | 1.6 | > 20 | 1.6 | > 10 | – | – | – | – | – | – | – | > 20 | – | – | – | –
C[n+]1c2ccccc2cc2[nH]c3ccccc3c21.[I-] [CRYPTOLEPTINE IODIDE] | 10 | – | – | – | – | – | – | – | 3.2 | 20 | – | – | – | – | – | – | – | > 250 | – | 12.5 | –
C[n+]1cccc(N(CCCCCC2CCCCC2)c2cccc(Cl)c2)c1.[I-] | 0.34 | 5 | 0.63 | 2.1 | 5 | 2.5 | 20 | 20 | > 10 | 1.3 | 5 | 2.5 | 6.5 | > 20 | > 20 | 12 | – | – | 0.72 | – | –
Cc1ccc2c(c1)c1c(ccc[n+]1C)n2CCCCCC1CCCCC1.[I-] | 0.4 | 10 | 0.6 | 1.5 | 5 | 2.5 | > 20 | 20 | > 10 | 1.6 | 10 | 5 | 5.6 | > 20 | > 20 | 17 | 20 | 5 | 1.3 | 2.5 | IC50 (Candida albicans): 2.9 µg/mL; MFC (Cryptococcus neoformans): 2.5 µg/mL
C[n+]1cccc2c1c1cc(C(F)(F)F)ccc1n2CCCCCC1CCCCC1.[I-] | 0.4 | 10 | 0.6 | 0.8 | 2.5 | 1.3 | > 20 | > 20 | > 10 | 1.2 | 10 | 2.5 | 7.6 | > 20 | > 20 | 18 | 20 | 10 | 0.4 | 0.6 | IC50 (Candida albicans): 5.8 µg/mL; MFC (Cryptococcus neoformans): 1.3 µg/mL
C[n+]1cccc(N(CCCCCC2CCCCC2)c2ccccc2)c1.[I-] | 0.7 | 10 | 1.3 | 2.1 | 2.5 | 2.5 | > 20 | > 20 | > 10 | 3.4 | 20 | 10 | 7.6 | > 20 | > 20 | 20 | > 20 | – | – | – | –
Cc1ccc(N(CCCCCC2CCCCC2)c2ccc[n+](C)c2)cc1.[I-] | – | – | – | 1.5 | 2.5 | 2.5 | 5 | 5 | > 10 | 1 | 2.5 | 2.5 | 4.5 | > 20 | 20 | – | – | – | – | – | –
C[n+]1cccc(N(CCCCCC2CCCCC2)c2ccc(C(F)(F)F)cc2)c1.[I-] | – | – | – | 1 | 1.3 | 1.3 | 5 | 2.5 | > 10 | 0.9 | 2.5 | 2.5 | 3.5 | 20 | 20 | – | – | – | – | – | –
C[C@@H]1[C@H](O)[C@@H](C)/C=C/C=C/C=C/C=C/C=C/C=C/C=C/[C@H](O[C@@H]2O[C@H](C)[C@@H](O)[C@H](N)[C@@H]2O)C[C@@H]2O[C@](O)(C[C@@H](O)C[C@@H](O)[C@H](O)CC[C@@H](O)C[C@@H](O)CC(=O)O[C@H]1C)C[C@H](O)[C@H]2C(=O)O [AMPHOTERICIN B] | – | – | – | – | – | – | 5 (≈ 5.41 µM) | 1.3 (≈ 1.41 µM) | – | – | – | – | – | – | – | – | – | – | – | 0.63 (≈ 0.682 µM) | MFC (Cryptococcus neoformans): 0.63 µg/mL (≈ 0.682 µM)
